In the library only some 5.7% were active in any assay of this set; here they are far more common.
CSC inhib: cancer stem cell viability inhibitors, primary screen, luminescence; cancer stem cell-like cells viability; inhibition, % at 7.5 µM; hit rate 1.1% among 300,000; in the data active = inhibition above about 75%; tested in HMLE shEcad cells
T cruzi inh: inhibitors of intracellular T. cruzi growth, primary screen, luminescence, NIH3T3 host cells | T. cruzi beta-gal in NIH3T3, 90 h | inhibition, % (test concentration not listed) | hit rate 1.4% among 300,000 | AID 1885, 2009;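 active = mean inhibition across valid replicates above about 55%, limit read from the data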;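 note: signal also drops with host cell toxicity which is not excluded here; 0% = plate median of DMSO wells and 100% = zero luminescence signal; higher percent means less beta-gal luminescence so fewer parasites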
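Incubation – ≥90 h infection period, 3 h prior cell attachment · System – NIH/3T3 fibroblasts plus reporter T. cruzi · Doses – compound pinned at 50 nL/well, DMSO · Read-out basis – percent inhibition of parasite-derived β-gal signal · Signal – luminescent β-galactosidase signal after 60 min lysis · Also added – 5000 T. cruzi trypomastigotes/well · Medium – Low-serum DMEM with 2% FBS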
Beta cell apopt: inhibitors of cytokine-induced beta cell apoptosis, primary screen, luminescence; INS-1E cytokine-induced death, ATP luminescence, 48 h; percent of positive-control rescue, neutral wells zero; protection from apoptosis, % (test concentration not listed); hit rate 0.8% among 300,000;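 active = Every replicate reaches about 75%, or at least half do and their mean reaches it too, limit read from the data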;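 note: 0% = cytokine-treated negative control wells and 100% = positive control rescue; higher means more ATP so stronger rescue from cytokine killing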
Mdm2 MdmX PPI: inhibitors of human Mdm2-MdmX association, primary screen, cell-based, luminescence, split luciferase, SaOS-2, uHTS; AID 485346, 2010; SaOS-2 split-luciferase Mdm2/MdmX complementation; hit rate 3% among 330,000; inhibition, % at 8 µM;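 active = inhibition of at least 50% at 8 µM in the primary screen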
SKKanGAS inh: S. pyogenes SKKanGAS growth inhibitors in kanamycin, primary screen, streptokinase expression inhibitor project, SKKanGAS strain, BacTiter-Glo luminescence. hit rate 1.3% among 300,000. 6 h. inhibition, % at 7.5 µM. AID 1662, 2009;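 active = mean replicate score, as percent of positive control median, at least 50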;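 note: strain carries kanamycin resistance gene driven by streptokinase promoter and grows in 40 µg/ml kanamycin; loss of luminescence reflects streptokinase promoter inhibition or plain growth inhibition; 0% = median of DMSO wells and 100% = positive control at its reference dose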
Calb FLC: C. albicans growth inhibition with fluconazole, primary screen, CaCi-2 strain, Alamar Blue fluorescence | C. albicans CaCi-2 (fluconazole-resistant clinical isolate) + fluconazole, 48 h | growth inhibition, % (test concentration not listed) | hit rate 0.57% among 300,000;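 active = growth inhibition above about 58% in most replicates, limit read from the data, passing the limit was not always enough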;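 note: all wells also contain fluconazole at 8 µg/ml as a sub-toxic cotreatment; 0% = median of DMSO wells and 100% = median of geldanamycin control wells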
Mdm2 MdmX conf: Mdm2-MdmX complex disruptors, retested hits, confirmation, luminescence, single concentration; Mdm2-MdmX binding, luminescent assay; inhibition, % at 8 µM; hit rate 55% among 10,000; shares compounds with Mdm2 MdmX PPI; in the data active = inhibition above about 40%
FLuc counter: full-length luciferase signal inhibition, confirmation, counter-screen for Mdm2/MdmX interaction inhibitor project, cell-based, single concentration, SaOS-2; inhibition, % at 8 µM; AID 504607, 2011; SaOS-2 full-length luciferase counterscreen, luminescence; shares compounds with Mdm2 MdmX PPI; hit rate 77% among 6,200;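 active = mean inhibition at 8 µM reaching about 37%, which flags the compound as non-specific, limit read from the data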;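 note: p53-null SaOS-2 cells with luciferase driven by a doxycycline-inducible promoter; compound on cells about two nights before reading with doxycycline added after day one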
The depositor's hits bear a star; ? = inconclusive; . = no result shown.

SMILES	CSC inhib	T cruzi inh	Beta cell apopt	Mdm2 MdmX PPI	SKKanGAS inh	Calb FLC	Mdm2 MdmX conf	FLuc counter
O=C(Nc1ncc(Cc2ccc(SC(F)F)cc2)s1)c1ccc(OC(F)F)cc1	75*	-6	16	62*	0	2	64*	96*
COc1cc(/C=N/Nc2snc(SC)c2C#N)cc(OC)c1OC	-17	-10	35	70*	-7	-1	73*	43*
CC(C)(C)C(=O)Cn1ncc(Cl)c(Cl)c1=O	.	-4	.	.	-6	-9	.	.
CN(C)c1cccc(NC2=CC(=[N+]3CCOCC3)CC(C)(C)C2)c1	-3	11	-4	-10	5	-6	.	.
COc1ccc(OC)c(-c2oc3ccccc3c(=O)c2O)c1	.	2	-5	26	-2	-5	.	.
CCCC(=O)NNC(=O)CCC(=O)Nc1ccccc1Cl	.	-2	-6	5	-1	2	.	.
NNC(=O)c1nc(-c2ccccc2)cc(-c2ccccc2)n1	0	-9	-10	4	11	2	.	.
COc1ccc(-n2nc(C(=O)Nc3ccc(OC)c(OC)c3)c3c4ccccc4n(C)c3c2=O)cc1	-2	17	18	76*	10	0	38	.
CC(C)CN(Cc1cc(=O)oc2cc(-c3ccccc3)c(O)cc12)CC(C)C	109*	17	42	80*	76*	-2	-5	.
COc1cc(OC)c2cc(C(=O)N/N=C/c3ccccc3O)[nH]c2c1	71	9	85*	73*	103*	81*	68*	38*
CCOc1ccc(Cl)cc1S(=O)(=O)N1CCN(c2ccc(C)c(C)c2)CC1	35	-6	.	19	-7	5	.	.
Cc1ccccc1NC(=S)NC(=O)c1cncc(Br)c1	-9	2	-14	14	-6	?	.	.
CCc1nc(SCC(=O)N2CC(=O)Nc3ccccc32)c2c(C)c(C)sc2n1	4	15	20	39	11	12	.	.
CCN(CC)CCN1C(=O)/C(=C\c2ccc(Cl)c([N+](=O)[O-])c2)SC1=Nc1ccc(OC)cc1	?	57*	-1	100*	13	10	98*	0
CS(=O)(=O)Nc1cccc(-c2cnc3ccccc3n2)c1	-17	-4	0	-13	0	1	.	.
CCC(=O)Nc1nc2ccccc2n1CCN1CCOCC1	-19	-2	.	5	-3	-2	.	.
CCOC(=O)/C=c1\s/c(=C\c2c(OC)ccc3ccccc23)c(=O)n1CC(=O)NCC1CCCO1 (configuration not stated)	57	11	32	63*	16	17	65*	77*
CCOc1ccc(NC(=O)COC(=O)CC2CC3CCC2C3)cc1 (configuration not stated)	-6	.	-2	14	.	.	.	.
CCCn1nc(C(=O)Nc2ccc3nc(N4CCOCC4)sc3c2)ccc1=O	.	.	.	9	.	.	.	.
CCOc1ccccc1N1CCN(C(=O)c2cc(-c3cc(OC)ccc3OC)nc3ccccc23)CC1	19	30	8	73*	24	-2	46*	62*
NS(=O)(=O)c1ccc(CCN2C(=O)/C(=C\c3ccc(Cl)cc3)SC2=S)cc1	35	16	45	95*	15	-11	96*	46*

Screens as filed in PubChem BioAssay.
